From ChEMBL document CHEMBL1932946, “Design, synthesis and anticonvulsant evaluation of novel N-(4-substituted phenyl)-2-[4-(substituted) benzylidene]-hydrazinecarbothio amides” (Eur J Med Chem, 2012)
Calls of active or inactive are those of the source. No cut-off for these calls is given here.

System: Mus musculus
Experiment: Neurotoxicity in albino CF-1 mouse assessed as minimum motor impairment at 300 mg/kg, ip after 4 hrs by rotarod test
Format: toxicity, organism-based
Parameters: dose 300 mg/kg, route intraperitoneal
Details: in vivo
Procedure, shortened: (§1)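 Minimal motor impairment assessed in male CF-1 albino mice (18–25 g) at 0.5 and 4 h after i.p. doses of 30, 100 and 300 mg/kg, given in 0.5% methyl cellulose. Minimum dose toxic in half or more of mice recorded.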

| SMILES | Activity |
| --- | --- |
| O=[N+]([O-])c1ccc(Oc2ccc(/C=N/NC(=S)Nc3ccc(F)cc3)cc2)cc1 | Non-toxic |
| Fc1ccc(NC(=S)N/N=C/c2ccc(Oc3ccc4c(c3)OCO4)cc2)cc1 | Non-toxic |
| S=C(N/N=C/c1ccc(Oc2ccc(Cl)cc2)cc1)Nc1ccc(Br)cc1 | Non-toxic |
| S=C(N/N=C/c1ccc(Oc2ccc(Br)cc2)cc1)Nc1ccccc1 | Non-toxic |
| Fc1ccc(NC(=S)N/N=C/c2ccc(Oc3ccc(Br)cc3)cc2)cc1 | Non-toxic |
| Fc1ccc(Oc2ccc(/C=N/NC(=S)Nc3ccc(Cl)cc3)cc2)cc1 | Non-toxic |
| Fc1ccc(Oc2ccc(/C=N/NC(=S)Nc3ccccc3)cc2)cc1 | Non-toxic |
| Cc1cc(Oc2ccc(/C=N/NC(=S)Nc3ccc(Cl)cc3)cc2)ccc1Cl | Non-toxic |
| Cc1cc(Oc2ccc(/C=N/NC(=S)Nc3ccccc3)cc2)ccc1Cl | Non-toxic |
| S=C(N/N=C/c1ccc(Oc2ccccc2)cc1)Nc1ccc(Cl)cc1 | Non-toxic |
| Fc1ccc(NC(=S)N/N=C/c2ccc(Oc3ccccc3)cc2)cc1 | Non-toxic |
| O=[N+]([O-])c1ccc(Oc2ccc(/C=N/NC(=S)Nc3ccccc3)cc2)cc1 | Non-toxic |
| O=[N+]([O-])c1ccc(Oc2ccc(/C=N/NC(=S)Nc3ccc(Br)cc3)cc2)cc1 | Non-toxic |
| Fc1ccc(NC(=S)N/N=C/c2ccc(Oc3ccc(F)cc3)cc2)cc1 | Non-toxic |
| Cc1ccc(Oc2ccc(/C=N/NC(=S)Nc3ccccc3)cc2)cc1 | Non-toxic |
| S=C(N/N=C/c1ccc(Oc2ccc3ccccc3c2)cc1)Nc1ccc(Cl)cc1 | Non-toxic |
| Fc1ccc(Oc2ccc(/C=N/NC(=S)Nc3ccc(Br)cc3)cc2)cc1 | Non-toxic |

System: Mus musculus
Experiment: Anticonvulsant activity in albino CF-1 mouse assessed as protection against 6 Hz psychomotor seizure at 100 mg/kg, ip after 2 hrs by minimal clonic seizure test
Format: functional
Details: not given
Procedure, shortened: (§2)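 Male CF-1 albino mice (18–25 g) given compound i.p., suspended in 0.5% methyl cellulose, 100 mg/kg in screen. Four mice per time point challenged at 0.25, 0.5, 1.0, 2.0 and 4.0 h via corneal electrodes (32 mA, 3 s, 6 Hz). Protection = absence of psychomotor seizure (minimal clonic phase, automatistic behaviours). Scored as animals protected/tested.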

| SMILES | Activity |
| --- | --- |
| O=[N+]([O-])c1ccc(Oc2ccc(/C=N/NC(=S)Nc3ccc(F)cc3)cc2)cc1 | inactive |
| S=C(N/N=C/c1ccc(Oc2ccc(Br)cc2)cc1)Nc1ccccc1 | Active |
| Fc1ccc(NC(=S)N/N=C/c2ccc(Oc3ccc(Br)cc3)cc2)cc1 | inactive |
| Fc1ccc(Oc2ccc(/C=N/NC(=S)Nc3ccc(Cl)cc3)cc2)cc1 | Active |
| Fc1ccc(Oc2ccc(/C=N/NC(=S)Nc3ccccc3)cc2)cc1 | inactive |
| Cc1cc(Oc2ccc(/C=N/NC(=S)Nc3ccccc3)cc2)ccc1Cl | inactive |
| Fc1ccc(NC(=S)N/N=C/c2ccc(Oc3ccccc3)cc2)cc1 | inactive |
| Fc1ccc(NC(=S)N/N=C/c2ccc(Oc3ccc(F)cc3)cc2)cc1 | Active |
| Fc1ccc(Oc2ccc(/C=N/NC(=S)Nc3ccc(Br)cc3)cc2)cc1 | Active |

Same assay, conditions: route intraperitoneal

| SMILES | Activity |
| --- | --- |
| Cc1cc(Oc2ccc(/C=N/NC(=S)Nc3ccc(Cl)cc3)cc2)ccc1Cl | 50% |

System: Mus musculus
Experiment: Anticonvulsant activity in albino CF-1 mouse assessed as protection against 6 Hz psychomotor seizure at 100 mg/kg, ip after 1 hr by minimal clonic seizure test
Format: functional
Details: not given
Procedure, shortened: as §2

| SMILES | Activity |
| --- | --- |
| O=[N+]([O-])c1ccc(Oc2ccc(/C=N/NC(=S)Nc3ccc(F)cc3)cc2)cc1 | Active |
| S=C(N/N=C/c1ccc(Oc2ccc(Br)cc2)cc1)Nc1ccccc1 | Active |
| Fc1ccc(NC(=S)N/N=C/c2ccc(Oc3ccc(Br)cc3)cc2)cc1 | inactive |
| Fc1ccc(Oc2ccc(/C=N/NC(=S)Nc3ccc(Cl)cc3)cc2)cc1 | inactive |
| Fc1ccc(Oc2ccc(/C=N/NC(=S)Nc3ccccc3)cc2)cc1 | Active |
| Cc1cc(Oc2ccc(/C=N/NC(=S)Nc3ccccc3)cc2)ccc1Cl | inactive |
| Fc1ccc(NC(=S)N/N=C/c2ccc(Oc3ccccc3)cc2)cc1 | inactive |
| Fc1ccc(NC(=S)N/N=C/c2ccc(Oc3ccc(F)cc3)cc2)cc1 | inactive |
| Fc1ccc(Oc2ccc(/C=N/NC(=S)Nc3ccc(Br)cc3)cc2)cc1 | Active |

Same assay, conditions: route intraperitoneal

| SMILES | Activity |
| --- | --- |
| Cc1cc(Oc2ccc(/C=N/NC(=S)Nc3ccc(Cl)cc3)cc2)ccc1Cl | 50% |

System: Mus musculus
Experiment: Anticonvulsant activity in albino CF-1 mouse assessed as protection against 6 Hz psychomotor seizure at 100 mg/kg, ip after 0.25 hrs by minimal clonic seizure test
Format: functional
Details: not given
Procedure, shortened: as §2

| SMILES | Activity |
| --- | --- |
| O=[N+]([O-])c1ccc(Oc2ccc(/C=N/NC(=S)Nc3ccc(F)cc3)cc2)cc1 | inactive |
| S=C(N/N=C/c1ccc(Oc2ccc(Br)cc2)cc1)Nc1ccccc1 | inactive |
| Fc1ccc(NC(=S)N/N=C/c2ccc(Oc3ccc(Br)cc3)cc2)cc1 | inactive |
| Fc1ccc(Oc2ccc(/C=N/NC(=S)Nc3ccc(Cl)cc3)cc2)cc1 | Active |
| Fc1ccc(Oc2ccc(/C=N/NC(=S)Nc3ccccc3)cc2)cc1 | inactive |
| Cc1cc(Oc2ccc(/C=N/NC(=S)Nc3ccc(Cl)cc3)cc2)ccc1Cl | inactive |
| Cc1cc(Oc2ccc(/C=N/NC(=S)Nc3ccccc3)cc2)ccc1Cl | inactive |
| Fc1ccc(NC(=S)N/N=C/c2ccc(Oc3ccccc3)cc2)cc1 | Active |
| Fc1ccc(Oc2ccc(/C=N/NC(=S)Nc3ccc(Br)cc3)cc2)cc1 | inactive |

Same assay, conditions: route intraperitoneal

| SMILES | Activity |
| --- | --- |
| Fc1ccc(NC(=S)N/N=C/c2ccc(Oc3ccc(F)cc3)cc2)cc1 | 50% |

System: Mus musculus
Experiment: Neurotoxicity in albino CF-1 mouse assessed as minimum motor impairment at 300 mg/kg, ip after 0.5 hrs by rotarod test
Format: toxicity, organism-based
Parameters: dose 300 mg/kg, route intraperitoneal
Details: in vivo
Procedure, shortened: as §1

| SMILES | Activity |
| --- | --- |
| O=[N+]([O-])c1ccc(Oc2ccc(/C=N/NC(=S)Nc3ccc(F)cc3)cc2)cc1 | Non-toxic |
| Fc1ccc(NC(=S)N/N=C/c2ccc(Oc3ccc4c(c3)OCO4)cc2)cc1 | Non-toxic |
| S=C(N/N=C/c1ccc(Oc2ccc(Cl)cc2)cc1)Nc1ccc(Br)cc1 | Non-toxic |
| S=C(N/N=C/c1ccc(Oc2ccc(Br)cc2)cc1)Nc1ccccc1 | Non-toxic |
| Fc1ccc(NC(=S)N/N=C/c2ccc(Oc3ccc(Br)cc3)cc2)cc1 | Non-toxic |
| Fc1ccc(Oc2ccc(/C=N/NC(=S)Nc3ccc(Cl)cc3)cc2)cc1 | Non-toxic |
| Fc1ccc(Oc2ccc(/C=N/NC(=S)Nc3ccccc3)cc2)cc1 | Non-toxic |
| Cc1cc(Oc2ccc(/C=N/NC(=S)Nc3ccc(Cl)cc3)cc2)ccc1Cl | Non-toxic |
| Cc1cc(Oc2ccc(/C=N/NC(=S)Nc3ccccc3)cc2)ccc1Cl | Non-toxic |
| S=C(N/N=C/c1ccc(Oc2ccccc2)cc1)Nc1ccc(Cl)cc1 | Non-toxic |
| Fc1ccc(NC(=S)N/N=C/c2ccc(Oc3ccccc3)cc2)cc1 | Non-toxic |
| O=[N+]([O-])c1ccc(Oc2ccc(/C=N/NC(=S)Nc3ccccc3)cc2)cc1 | Non-toxic |
| O=[N+]([O-])c1ccc(Oc2ccc(/C=N/NC(=S)Nc3ccc(Br)cc3)cc2)cc1 | Non-toxic |
| Fc1ccc(NC(=S)N/N=C/c2ccc(Oc3ccc(F)cc3)cc2)cc1 | Non-toxic |
| Cc1ccc(Oc2ccc(/C=N/NC(=S)Nc3ccccc3)cc2)cc1 | Non-toxic |
| S=C(N/N=C/c1ccc(Oc2ccc3ccccc3c2)cc1)Nc1ccc(Cl)cc1 | Non-toxic |
| Fc1ccc(Oc2ccc(/C=N/NC(=S)Nc3ccc(Br)cc3)cc2)cc1 | Non-toxic |

System: Mus musculus
Experiment: Anticonvulsant activity in albino CF-1 mouse assessed as protection against 6 Hz psychomotor seizure at 100 mg/kg, ip after 0.5 hrs by minimal clonic seizure test
Format: functional
Details: not given
Procedure, shortened: as §2

| SMILES | Activity |
| --- | --- |
| S=C(N/N=C/c1ccc(Oc2ccc(Br)cc2)cc1)Nc1ccccc1 | Active |
| Fc1ccc(NC(=S)N/N=C/c2ccc(Oc3ccc(Br)cc3)cc2)cc1 | Active |
| Fc1ccc(Oc2ccc(/C=N/NC(=S)Nc3ccc(Cl)cc3)cc2)cc1 | Active |
| Fc1ccc(Oc2ccc(/C=N/NC(=S)Nc3ccccc3)cc2)cc1 | inactive |
| Cc1cc(Oc2ccc(/C=N/NC(=S)Nc3ccc(Cl)cc3)cc2)ccc1Cl | Active |
| Cc1cc(Oc2ccc(/C=N/NC(=S)Nc3ccccc3)cc2)ccc1Cl | Active |
| Fc1ccc(NC(=S)N/N=C/c2ccc(Oc3ccccc3)cc2)cc1 | Active |
| Fc1ccc(NC(=S)N/N=C/c2ccc(Oc3ccc(F)cc3)cc2)cc1 | Active |
| Fc1ccc(Oc2ccc(/C=N/NC(=S)Nc3ccc(Br)cc3)cc2)cc1 | Active |

Same assay, conditions: route intraperitoneal

| SMILES | Activity |
| --- | --- |
| O=[N+]([O-])c1ccc(Oc2ccc(/C=N/NC(=S)Nc3ccc(F)cc3)cc2)cc1 | 50% |

System: Mus musculus
Experiment: Anticonvulsant activity in albino CF-1 mouse assessed as protection against 6 Hz psychomotor seizure at 100 mg/kg, ip after 4 hrs by minimal clonic seizure test
Format: functional, organism-based
Parameters: dose 100 mg/kg
Details: not given
Procedure, shortened: as §2

| SMILES | Activity |
| --- | --- |
| O=[N+]([O-])c1ccc(Oc2ccc(/C=N/NC(=S)Nc3ccc(F)cc3)cc2)cc1 | inactive |
| S=C(N/N=C/c1ccc(Oc2ccc(Br)cc2)cc1)Nc1ccccc1 | inactive |
| Fc1ccc(NC(=S)N/N=C/c2ccc(Oc3ccc(Br)cc3)cc2)cc1 | inactive |
| Fc1ccc(Oc2ccc(/C=N/NC(=S)Nc3ccc(Cl)cc3)cc2)cc1 | Active |
| Fc1ccc(Oc2ccc(/C=N/NC(=S)Nc3ccccc3)cc2)cc1 | inactive |
| Cc1cc(Oc2ccc(/C=N/NC(=S)Nc3ccc(Cl)cc3)cc2)ccc1Cl | inactive |
| Cc1cc(Oc2ccc(/C=N/NC(=S)Nc3ccccc3)cc2)ccc1Cl | inactive |
| Fc1ccc(NC(=S)N/N=C/c2ccc(Oc3ccccc3)cc2)cc1 | inactive |
| Fc1ccc(NC(=S)N/N=C/c2ccc(Oc3ccc(F)cc3)cc2)cc1 | inactive |
| Fc1ccc(Oc2ccc(/C=N/NC(=S)Nc3ccc(Br)cc3)cc2)cc1 | inactive |

System: not listed separately
Experiment: Octanol-phosphate buffer partition coefficient, log P of the compound at 5 mg after 24 hrs by UV spectroscopic analysis
Format: physicochemical
Details: not given
Procedure, shortened: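 5 mg compound added to 10 mL octanol plus 10 mL phosphate buffer in a stoppered tube. Mixture shaken mechanically 24 h at room temperature, then left 6 h in a separating funnel to equilibrate.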

| SMILES | logP at 24 h |
| --- | --- |
| O=[N+]([O-])c1ccc(Oc2ccc(/C=N/NC(=S)Nc3ccc(F)cc3)cc2)cc1 | 4.89 |
| Fc1ccc(NC(=S)N/N=C/c2ccc(Oc3ccc4c(c3)OCO4)cc2)cc1 | 4.99 |
| S=C(N/N=C/c1ccc(Oc2ccc(Cl)cc2)cc1)Nc1ccc(Br)cc1 | 6.24 |
| S=C(N/N=C/c1ccc(Oc2ccc(Br)cc2)cc1)Nc1ccccc1 | 5.62 |
| Fc1ccc(NC(=S)N/N=C/c2ccc(Oc3ccc(Br)cc3)cc2)cc1 | 5.88 |
| Fc1ccc(Oc2ccc(/C=N/NC(=S)Nc3ccc(Cl)cc3)cc2)cc1 | 5.84 |
| Fc1ccc(Oc2ccc(/C=N/NC(=S)Nc3ccccc3)cc2)cc1 | 5.09 |
| Cc1cc(Oc2ccc(/C=N/NC(=S)Nc3ccc(Cl)cc3)cc2)ccc1Cl | 6.59 |
| Cc1cc(Oc2ccc(/C=N/NC(=S)Nc3ccccc3)cc2)ccc1Cl | 6.03 |
| S=C(N/N=C/c1ccc(Oc2ccccc2)cc1)Nc1ccc(Cl)cc1 | 5.64 |
| Fc1ccc(NC(=S)N/N=C/c2ccc(Oc3ccccc3)cc2)cc1 | 5.09 |
| O=[N+]([O-])c1ccc(Oc2ccc(/C=N/NC(=S)Nc3ccccc3)cc2)cc1 | 4.95 |
| O=[N+]([O-])c1ccc(Oc2ccc(/C=N/NC(=S)Nc3ccc(Br)cc3)cc2)cc1 | 5.68 |
| Fc1ccc(NC(=S)N/N=C/c2ccc(Oc3ccc(F)cc3)cc2)cc1 | 5.19 |
| Cc1ccc(Oc2ccc(/C=N/NC(=S)Nc3ccccc3)cc2)cc1 | 5.39 |
| S=C(N/N=C/c1ccc(Oc2ccc3ccccc3c2)cc1)Nc1ccc(Cl)cc1 | 6.96 |
| Fc1ccc(Oc2ccc(/C=N/NC(=S)Nc3ccc(Br)cc3)cc2)cc1 | 5.82 |
